Compound activity (PubChem)
Neddyl block: blocks human cullin neddylation; 0.58% of 360,000 active; AID 651699; inhibition, % at 25 µM; TR-FRET cullin neddylation, biochemical; P61081+Q13564; in the data active = inhibition above about 36%
PfGluPho inh: PfG6PD (Plasmodium falciparum) enzyme inhibition. 0.78% of 350,000 active. PfGluPho enzyme, NADPH resazurin-diaphorase fluorescence. inhibition, % at 20 µM;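 active = inhibition reaching at least a set limit at 20 µM in the primary screen, cut at about 59% in these data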;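 note: 0% = DMSO wells with substrate and 100% = DMSO wells lacking glucose-6-phosphate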
HKDC1 inhibitor: blocks human hexokinase HKDC1 activity; Q2TB90; recombinant HKDC1, G6PDH/diaphorase resazurin coupled fluorescence; inhibition, % at 20 µM; 0.16% of 340,000 active; AID 493160;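 active = inhibition above about 35% when tested at 20 µM, limit read from the data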;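 note: plate controls were DMSO wells with enzyme for no effect and DMSO wells lacking enzyme for full effect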
Target sequence (Q2TB90 whole entry, looked up): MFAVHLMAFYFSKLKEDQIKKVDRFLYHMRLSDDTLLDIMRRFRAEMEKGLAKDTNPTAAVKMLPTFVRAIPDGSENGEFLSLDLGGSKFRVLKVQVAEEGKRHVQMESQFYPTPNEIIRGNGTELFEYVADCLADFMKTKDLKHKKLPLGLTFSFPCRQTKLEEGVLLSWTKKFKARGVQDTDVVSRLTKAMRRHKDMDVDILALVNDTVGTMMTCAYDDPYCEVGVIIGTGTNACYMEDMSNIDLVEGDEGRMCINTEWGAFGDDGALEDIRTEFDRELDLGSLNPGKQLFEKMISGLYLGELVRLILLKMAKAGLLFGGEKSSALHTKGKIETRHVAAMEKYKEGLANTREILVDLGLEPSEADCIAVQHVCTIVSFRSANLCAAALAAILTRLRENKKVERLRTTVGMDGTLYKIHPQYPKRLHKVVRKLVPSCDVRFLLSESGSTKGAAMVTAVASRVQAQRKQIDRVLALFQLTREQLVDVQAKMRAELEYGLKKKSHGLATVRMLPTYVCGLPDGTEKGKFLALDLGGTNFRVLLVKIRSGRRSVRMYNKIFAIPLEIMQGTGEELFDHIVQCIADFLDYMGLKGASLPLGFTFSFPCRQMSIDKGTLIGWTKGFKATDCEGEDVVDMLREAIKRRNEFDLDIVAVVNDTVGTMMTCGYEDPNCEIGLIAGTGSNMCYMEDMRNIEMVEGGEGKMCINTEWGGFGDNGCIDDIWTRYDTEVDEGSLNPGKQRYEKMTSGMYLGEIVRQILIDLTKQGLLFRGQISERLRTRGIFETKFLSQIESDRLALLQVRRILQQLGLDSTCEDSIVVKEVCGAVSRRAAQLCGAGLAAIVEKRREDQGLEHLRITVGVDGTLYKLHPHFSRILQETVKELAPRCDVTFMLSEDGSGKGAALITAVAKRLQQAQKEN
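Test system: Recombinant HKDC1 (HK5) hexokinase enzyme, produced in-house | Input: HKDC1 at 5 µg/mL | Buffer or medium: Tris pH 8.0 buffer with MgCl2, Tween-20, BSA, BME | Schedule: 90 min reaction incubation at room temperature, dark | Technique: Resazurin-to-resorufin fluorescence via G6PDH and diaphorase coupling, 525/613 nm | Controls: DMSO wells with and without enzyme mix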
PfM18AAP inh: PfM18AAP enzyme inhibition. recombinant PfM18AAP, H-Glu-NHMec fluorogenic cleavage. inhibition, % at 7.35 µM. 1.2% of 290,000 active. AID 1822;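 active = inhibition above the campaign mean inhibition over all tested compounds plus 3 SD, cut at about 28% in these data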;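 note: 0% = plate median of test compound wells and 100% = 2 mM ZnCl2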
HKDC1 act conf2: HKDC1 (human) activation, single-dose confirmed | shares compounds with HKDC1 inhibitor | recombinant HKDC1, G6PDH/diaphorase resazurin fluorescence; hits give low values | inhibition, % at 20 µM | 14% of 740 active;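 active = inhibition at or below a set negative limit, negative inhibition meaning the enzyme was activated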
The depositor's hits bear a star; i = inactive; / = no result given. A selection: hits, their analogues and other compounds. The true share with any hit is near 2.2%.

SMILES | Neddyl block | PfGluPho inh | HKDC1 inhibitor | PfM18AAP inh | HKDC1 act conf2
O=c1cc(-c2cccc(Br)c2)nc(-c2ccccc2F)o1 | -1.9 | -0.2 | 30.9 | 0.1 | 12.3
CC(=O)Nc1cccc(NC(=O)C(=O)c2cn(CC(=O)N3CCCCC3)c3ccccc23)c1 | -31.4 | 13.1 | 1.8 | -5.4 | /
C/C(=N\NC(=O)c1cc(-c2cccnc2)nc2ccccc12)c1ccc(O)cc1O | 4.5 | -28.9 | -40.0 | -2.7 | -2.6
COc1ccc(S(=O)(=O)N2CCC(C(=O)NCc3ccncc3)CC2)cc1OC | -1.1 | -9.9 | -4.0 | -2.7 | /
O=C(NNS(=O)(=O)c1ccc(F)cc1)c1cccc(O)c1 | 5.0 | -4.4 | -4.3 | 23.2 | /
O=S(=O)(/N=C/c1c(O)ccc2ccccc12)c1ccccc1 | 3.2 | 29.0 | 44.2* | -0.6 | 19.5
CC(=NNC(=O)c1ccncc1)c1ccc(O)cc1O | -0.7 | -37.9 | -40.2 | / | -4.4
CCOC(=O)c1c(C)[nH]c(C2=NNC(=Nc3ccccc3)SC2)c1C | 20.5 | 15.3 | -305.8 | 11.3 | -141.4*
CCc1nc2c(c(=O)c3ccccc3n2C)c(=O)n1C1CCCCCC1 | 4.0 | -7.2 | 0.5 | 0.6 | /
COc1ccc(-c2cc(N)n(CCC#N)n2)c(OC)c1 | 13.4 | -1.6 | 40.2* | -1.1 | -34.9
COc1cc(-c2ccc(Nc3ccccc3C(=O)O)c(OC)c2)ccc1Nc1ccccc1C(=O)O | 12.4 | 1.2 | 42.3* | 10.9 | -5.8
COC(=O)c1ccc(NC(=O)CSc2n[nH]c(-c3ccncc3)n2)cc1 | -1.6 | 37.9 | 36.3* | -3.0 | 43.0
CCCSc1nnc(NC(=O)CSc2sc3c(O)cc(=O)[nH]c3c2C#N)s1 | -4.9 | -6.1 | 13.4 | 26.2 | /
CC(=NNC(=S)N1CC2CCC(CC2)C1)c1cccc(C)n1 | 9.5 | 12.8 | -46.5 | / | -51.9*
O=c1[nH]c(=O)c2nc3c4ccccc4c4ccccc4c3nc2[nH]1 | 15.8 | 3.0 | 37.3* | -13.3 | -1.9
COc1ccc([C@@H]2C[C@H](c3ccccc3)Oc3cc(OC)c(OC)c(OC)c32)cc1 | -5.1 | 17.7 | 36.7* | / | -0.5
Cc1cc(C)nc(SCC(=O)c2ccc(F)cc2)n1 | -5.4 | -0.9 | -3.4 | 2.8 | /
COc1ccc(OC)c(C2=Nn3c(nnc3-c3cc(C)[nH]n3)SC2)c1 | -4.7 | 10.5 | 0.3 | -3.5 | /
NC(=S)N/N=C/c1ccc(-c2ccccc2)o1 | 3.3 | 14.3 | -3.1 | 6.9 | /
O=C(CN1C(=O)/C(=C2\SC(=S)N(CCS(=O)(=O)O)C2=O)c2ccccc21)Nc1cccc(Br)c1 | 0.5 | 24.0 | 58.4* | -8.4 | 13.0
O=C(O)c1ccc2ncsc2c1 | -4.1 | 4.2 | 40.7* | 62.4* | 48.1
O=C(O)c1cccc2cccc(-c3c4ccc(=O)c(O)c-4oc4c(O)c(O)ccc34)c12 | -4.7 | 50.7 | 69.5* | / | 35.9
Cc1nc(SCC(=O)N2CCN(C(=O)c3cccs3)CC2)c2c(C)c(C)sc2n1 | -34.9 | -1.2 | 4.5 | / | /
O=C(CCl)N1c2ccccc2Sc2c1ccc1ccccc21 | -22.5 | 22.6 | 44.2* | / | 4.8
O=C(CCNC(=O)c1ccc([N+](=O)[O-])cc1)NCCC1=CCCCC1 | -23.6 | 5.2 | 35.0* | / | -26.0
SMILES | Neddyl block | PfGluPho inh | HKDC1 inhibitor | PfM18AAP inh | HKDC1 act conf2
Cc1ccc(S(=O)(=O)N2CCCN(C(=O)CNC(=O)c3cccc(C)c3)CC2)cc1 | 2.1 | 6.6 | -1.1 | / | /
CC(C)CCn1c(SCC(=O)NC2CC2)nc2cc(Cl)ccc2c1=O | -76.9 | -15.3 | -5.1 | / | /
CCOC(=O)c1c(NC(=O)CSc2ncn[nH]2)sc(C(=O)NC)c1C | 1.3 | 13.0 | 1.7 | 27.1 | /
Cn1c2ccccc2c(=O)c2c(=O)n(-c3ccccc3)c(C3CCCCC3)nc21 | -66.3 | 7.2 | 43.3* | 0.4 | 18.2
Cc1ccc(-c2c(C(=O)Nc3ccccc3C)c(C)[nH]c(=S)c2C#N)o1 | -252.4 | 42.5 | -9.8 | 25.9 | /
CCSC1=C(C#N)C(c2ccccc2Cl)CC(=O)N1 (stereo not given) | -6.1 | 4.9 | -2.2 | 10.2 | /
O=C(O)[C@@H](c1ccccc1)N1Cc2ccccc2C1=O | -11.1 | -4.0 | 52.0* | 20.5 | 43.8
O=C(CCN1C(=O)S/C(=C\c2ccc(F)cc2)C1=O)Nc1ccc(C(=O)O)c(O)c1 | 7.6 | -39.9 | 13.0 | 14.3 | /
Cc1c(C(=O)c2ccc(F)cc2F)c2ccccn2c1CCc1ccccn1 | 9.1 | 16.8 | / | / | /
Cc1cc2nnc(SCC(=O)Nc3cc(S(=O)(=O)N4CCOCC4)ccc3Cl)n2c2ccccc12 | -13.4 | 38.6 | 47.8* | -4.6 | 37.4
O=C(N/N=C/c1ccc(-c2ccc(S(=O)(=O)Nc3ncccn3)cc2)o1)c1cc2ccccc2cc1O | 30.0 | -52.6 | 33.4 | 21.3 | -22.2
O=c1oc2ccccc2cc1-c1nc2c(s1)CCc1ccccc1-2 | / | 31.0 | 15.4 | -1.3 | /
O=C1NN(c2ccc(F)c(Cl)c2)C(=O)/C1=C\c1cccc(OC(=O)c2cccs2)c1 | -3.0 | -0.4 | 43.7* | -23.2 | 27.0
O=C(O)CNS(=O)(=O)c1ccc2c(c1)CCCC2 | 10.6 | -7.7 | 5.7 | 0.7 | /
Cn1c2ccccc2c(=O)c2c(=O)n(C3CCCCCC3)c(C3CCCCC3)nc21 | i | 37.4 | 34.9 | 5.1 | 2.2
O=[N+]([O-])c1ccc(NS(=O)(=O)c2ccc(Cl)c(Cl)c2)cc1 | -28.6 | / | / | / | /
CCOC(=O)c1ccc(N=C2NC(=O)CS2)cc1 | 5.7 | -12.6 | -2.5 | 12.9 | /
Fc1cccc2sc(Nc3nc4c(F)cccc4s3)nc12 | -249.3 | -3.9 | -14.0 | -3.7 | /
CCCc1nc2oc3c(NCc4ccccn4)ncnc3c2c2c1COC(C)(C)C2 | / | 51.7 | 33.7 | 3.5 | 23.1
CCOC(=O)CC1=NN(c2ccccc2)C(=O)/C1=C\c1ccc(OC)cc1OC | 1.8 | -2.4 | -5.1 | 2.4 | /
Cc1cccc(NC(=O)CCC(=O)N2CCOCC2)n1 | 9.2 | 3.7 | 2.9 | / | /
COc1ccc(OC)c(C2CC(=O)NC(SC)=C2C#N)c1 (stereo not given) | 1.0 | 28.2 | -2.5 | -1.9 | /
COC(=O)c1sc(NC(=O)CSc2nc3nc(C)cc(C)n3n2)c(C(=O)OC)c1C | -28.0 | 44.0 | 35.3* | / | 25.6
CCOC(=O)C1=C(Cc2ccc(OC)cc2)C(=O)c2ccccc2C1=O | 21.1 | 95.5* | 71.4* | 6.9 | 55.8
Cc1cnc(=O)[nH]c1SCc1ccccc1F | 3.8 | -5.3 | 1.2 | 11.4 | /
Cc1csc(NC(=O)CSc2nc3nc(C)cc(C)n3n2)n1 | 10.5 | 1.1 | -6.9 | / | /
O=C(c1ccccc1)N1CCN(C2c3cccc4cccc(c34)C2NS(=O)(=O)c2ccccc2)CC1 (stereo not given) | -8.3 | -28.8 | -33.8 | -3.3 | /
CN1CCN(C(=O)c2ccc(NS(=O)(=O)c3cccc([N+](=O)[O-])c3)cc2)CC1 | -23.3 | -3.5 | -3.3 | / | /
CC(C)n1nnnc1C1c2ccccc2C(=O)N1CCCn1ccnc1 (stereo not given) | -4.1 | / | / | / | /
